What was measured:
[1] = target: E3 ubiquitin-protein ligase Mdm2 (Homo sapiens, UniProt Q00987); assay: Inhibition of HDM2 expressed in Escherichia coli BL21 (DE3) assessed as inhibition of HDM2 binding to p53 protein by fluorescence anisotropy competition method
Method in brief: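 Fluorescence anisotropy competition: HDM2(11–119) at 2.2 μM with 30 nM fluorescein-labeled human p53(15–29) (protein in 70-fold molar excess) in 10 mM Tris-HCl pH 7.6, 150 mM NaCl, 0.50 mM EDTA, 2 mM β-mercaptoethanol, incubated room temperature 1 h or 4 °C overnight. Competitor diluted in water from ~10−2 M stocks. Anisotropy read at 25 °C in triplicate; IC50 from nonlinear fit with slope factor.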

Protein Mdm4 = target: T1, Protein Mdm4 (Homo sapiens, UniProt O15151); assay: Inhibition of GST-tagged HDMX expressed in Escherichia coli BL21 (DE3) assessed as inhibition of HDMX binding to p53 protein by fluorescence anisotropy competition method
T1 sequence (O15151 whole entry): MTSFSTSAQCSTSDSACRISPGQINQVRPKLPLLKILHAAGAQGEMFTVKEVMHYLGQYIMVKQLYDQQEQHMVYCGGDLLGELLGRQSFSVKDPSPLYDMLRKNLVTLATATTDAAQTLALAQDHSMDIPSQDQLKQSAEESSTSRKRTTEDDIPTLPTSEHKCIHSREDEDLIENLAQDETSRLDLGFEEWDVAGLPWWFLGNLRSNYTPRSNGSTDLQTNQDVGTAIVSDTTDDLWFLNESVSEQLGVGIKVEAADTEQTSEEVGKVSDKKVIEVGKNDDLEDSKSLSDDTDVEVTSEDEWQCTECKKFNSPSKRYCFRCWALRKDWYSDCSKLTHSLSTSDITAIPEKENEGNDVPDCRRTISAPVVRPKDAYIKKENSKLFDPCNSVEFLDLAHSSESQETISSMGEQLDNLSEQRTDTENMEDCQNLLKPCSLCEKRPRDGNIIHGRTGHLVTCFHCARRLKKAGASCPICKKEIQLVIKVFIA

E3 ubiquitin-protein ligase Mdm2, sequence (Q00987 whole entry): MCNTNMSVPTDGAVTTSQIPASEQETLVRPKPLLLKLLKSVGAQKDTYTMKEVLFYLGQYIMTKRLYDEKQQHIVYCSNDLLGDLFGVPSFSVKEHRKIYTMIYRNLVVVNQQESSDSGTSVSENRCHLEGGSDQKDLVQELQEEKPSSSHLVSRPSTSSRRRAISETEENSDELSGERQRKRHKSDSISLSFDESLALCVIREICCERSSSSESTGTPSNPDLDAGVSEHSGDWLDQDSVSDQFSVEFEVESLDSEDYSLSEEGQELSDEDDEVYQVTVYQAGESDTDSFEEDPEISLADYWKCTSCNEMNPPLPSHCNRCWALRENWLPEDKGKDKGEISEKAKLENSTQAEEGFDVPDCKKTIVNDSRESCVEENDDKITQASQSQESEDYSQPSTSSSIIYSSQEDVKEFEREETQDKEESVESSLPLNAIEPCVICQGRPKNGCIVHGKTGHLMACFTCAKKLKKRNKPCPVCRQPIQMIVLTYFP

Structure (SMILES)	IC50 ([1]; read-out: IC50) [µM]	IC50 (Protein Mdm4; read-out: IC50) [µM]	IC50 (Protein Mdm4)	IC50 [1]
CC(C)CCNC(=O)N(CC(CCC(=O)O)NC(N)=O)C(CCCCN)CN(C(=O)NCCc1ccc(Cl)cc1)C(CCC(=O)O)CN(CCC(N)=O)C(=O)NCCc1ccccc1 (centres undefined)	> 100			
NCCCCC(CN(C(=O)NCCc1ccc(Br)cc1)C(CCC(=O)O)CN(CCC(N)=O)C(=O)NCCCc1ccc(Br)cc1)N(CC(CCC(=O)O)NC(N)=O)C(=O)NCCCc1ccc([N+](=O)[O-])cc1 (centres undefined)	10	8.1		
NCCCC[C@@H](CN(C(=O)NCCCC1CCCCC1)[C@@H](CCCCN)CN(C(=O)NCCc1ccc(Br)cc1)[C@@H](CCCCN)CN(CCC(N)=O)C(=O)NCCCc1ccc(F)cc1)NC(N)=O			Not Active	Not Active
CC(C)CCCNC(=O)N(CC(CCC(=O)O)NC(N)=O)C(CCCCN)CN(C(=O)NCCCc1ccc(Br)cc1)C(CCC(=O)O)CN(CCC(N)=O)C(=O)NCCCc1ccccc1 (centres undefined)	20			
Cc1ccc(CCNC(=O)N(CC(CCCCN)N(CC(CCC(=O)O)NC(=O)CCC(C)C)C(=O)NCCCC2CCCCC2)C(CCC(=O)O)CN(CCC(N)=O)C(=O)NCCCc2ccc(F)cc2)cc1 (centres undefined)	2.9	5.1		
CC(C)CCCNC(=O)N(CC(CCC(=O)O)NC(N)=O)C(CCCCN)CN(C(=O)NCCCc1ccccc1)C(CCC(=O)O)CN(CCC(N)=O)C(=O)NCCc1ccc(Br)cc1 (centres undefined)	38			
C=CCNC(=O)NC(CCC(=O)O)CN(C(=O)NCCCC1CCCCC1)C(CCCCN)CN(C(=O)NCCc1ccc(Br)cc1)C(CCC(=O)O)CN(CCC(N)=O)C(=O)NCCCc1ccc(Br)cc1 (centres undefined)	17	10		
CC(C)CCCNC(=O)N(CC(CCC(=O)O)NC(N)=O)C(CCCCN)CN(C(=O)NCCc1ccc(Br)cc1)C(CCC(=O)O)CN(CCC(N)=O)C(=O)NCCCc1ccccc1 (centres undefined)	18			
Cc1ccc(CCNC(=O)N(CC(CCCCN)N(CC(CCC(=O)O)NC(=O)CCC(C)C)C(=O)NCCCC2CCCCC2)C(CCC(=O)O)CN(CCC(N)=O)C(=O)NCCCCc2ccc(F)cc2)cc1 (centres undefined)	13	14		
NCCCCC(CN(C(=O)NCCc1ccc(Br)cc1)C(CCC(=O)O)CN(CCC(N)=O)C(=O)NCCCc1ccc(Br)cc1)N(CC(CCC(=O)O)NC(N)=O)C(=O)NCCCC1CCCCC1 (centres undefined)	6.4	6.5		
CC(C)CCCNC(=O)N(CC(CCC(=O)O)NC(N)=O)C(CCCCN)CN(C(=O)NCCc1ccc(Br)cc1)C(CCC(=O)O)CN(CCC(N)=O)C(=O)NCCCc1ccc([N+](=O)[O-])cc1 (centres undefined)	41			
CC(C)CCCNC(=O)N(CC(CCC(=O)O)NC(N)=O)C(CCCCN)CN(C(=O)NCCc1ccc(Cl)cc1)C(CCC(=O)O)CN(CCC(N)=O)C(=O)NCCc1ccc(Cl)cc1 (centres undefined)	63			
NCCCCC(CN(C(=O)NCCc1ccc(Br)cc1)C(CCC(=O)O)CN(CCC(N)=O)C(=O)NCCCc1ccc(Br)cc1)N(CC(CCC(=O)O)NC(N)=O)C(=O)NCCCc1ccc(Br)cc1 (centres undefined)	8.2	7.5		
Cc1ccc(CCCNC(=O)N(CCC(N)=O)CC(CCC(=O)O)N(CC(CCCCN)N(CC(CCC(=O)O)NC(N)=O)C(=O)NCCCC(C)C)C(=O)NCCc2ccc(Br)cc2)cc1 (centres undefined)	24	36		
COc1ccc(CCCNC(=O)N(CC(CCC(=O)O)NC(N)=O)C(CCCCN)CN(C(=O)NCCc2ccc(Br)cc2)C(CCC(=O)O)CN(CCC(N)=O)C(=O)NCCCc2ccc(Br)cc2)cc1 (centres undefined)	12	12		
Cc1ccc(CCNC(=O)N(CC(CCCCN)N(CC(CCC(=O)O)NC(=O)CCC(C)C)C(=O)NCCCC2CCCCC2)C(CCC(=O)O)CN(CCC(N)=O)C(=O)NCCCc2ccc(Br)cc2)cc1 (centres undefined)	2.3	3.2		
CC(C)CCC(=O)N[C@@H](CCCC(=O)O)CN(C(=O)NCCCC1CCCCC1)[C@@H](CCCCN)CN(C(=O)NCCc1ccc(Br)cc1)[C@@H](CCCC(=O)O)CN(CCC(N)=O)C(=O)NCCCc1ccc(F)cc1	5.9	41		
CC(C)CCC(=O)NC(CCC(=O)O)CN(C(=O)NCCCC1CCCCC1)C(CCCCN)CN(C(=O)NCCc1ccc(Br)cc1)C(CCC(=O)O)CN(CCC(N)=O)C(=O)NCCCc1ccc(Br)cc1 (centres undefined)	2.8	4.1		
CC(C)CCC(=O)NC(CCC(=O)O)CN(CCC1CCC2(CCCCC2)CC1)C(CCCCN)CN(CCCCc1ccc(Br)cc1)[C@@H](CCC(=O)O)CN(CCCCCc1ccc(F)cc1)CCC(N)=O (some centres undefined)	> 100	> 100		

Further lines, with some results ahead:

IC50 ([1]; read-out: IC50) [µM]	IC50 (Protein Mdm4; read-out: IC50) [µM]	Structure (SMILES)	IC50 (Protein Mdm4)	IC50 [1]
10.5	7.6	NCCCCC(CN(C(=O)NCCc1ccc(Br)cc1)C(CCC(=O)O)CN(CCC(N)=O)C(=O)NCCCc1ccc(Br)cc1)N(CC(CCC(=O)O)NC(=O)Cc1ccccc1)C(=O)NCCCC1CCCCC1 (centres undefined)		
9.2	24	CC(C)CCCNC(=O)N(CC(CCC(=O)O)NC(N)=O)C(CCCCN)CN(C(=O)NCCc1ccc(Br)cc1)C(CCC(=O)O)CN(CCC(N)=O)C(=O)NCCCc1ccc(Br)cc1 (centres undefined)		
2.6	2.7	CC(C)CCC(=O)NC(CCC(=O)O)CN(C(=O)NCCCC1CCCCC1)C(CCCCN)CN(C(=O)NCCc1ccc(Br)cc1)C(CCC(=O)O)CN(CCC(N)=O)C(=O)NCCCc1ccc(F)cc1 (centres undefined)		
17	41	CC(C)CCCNC(=O)N(CC(CCC(=O)O)NC(N)=O)C(CCCCN)CN(C(=O)NCCc1ccc(Br)cc1)C(CCC(=O)O)CN(CCC(N)=O)C(=O)NCCc1ccc(Br)cc1 (centres undefined)		
2.8	7.5	NCCCCC(CN(C(=O)NCCc1ccc(Br)cc1)C(CCC(=O)O)CN(CCC(N)=O)C(=O)NCCCc1ccc(Br)cc1)N(CC(CCC(=O)O)NC(=O)CCC1CCCCC1)C(=O)NCCCC1CCCCC1 (centres undefined)		
85		CC(C)CCCNC(=O)N(CC(CCC(=O)O)NC(N)=O)C(CCCCN)CN(C(=O)NCCc1ccc(Cl)cc1)C(CCC(=O)O)CN(CCC(N)=O)C(=O)NCCc1ccccc1 (centres undefined)		
6.6	8	NCCCCC(CN(C(=O)NCCc1ccc(Br)cc1)C(CCC(=O)O)CN(CCC(N)=O)C(=O)NCCCc1ccc(Br)cc1)N(CC(CCC(=O)O)NC(=O)NCC1CCCCC1)C(=O)NCCCC1CCCCC1 (centres undefined)		
43		CC(C)CCCNC(=O)N(CC(CCC(=O)O)NC(N)=O)C(CCCCN)CN(C(=O)NCCc1ccc(Cl)cc1)C(CCC(=O)O)CN(CCC(N)=O)C(=O)NCCCc1ccccc1 (centres undefined)		
13	20	NCCCCC(CN(C(=O)NCCc1ccc(Br)cc1)C(CCC(=O)O)CN(CCC(N)=O)C(=O)NCCCc1ccc(Br)cc1)N(CC(CCC(=O)O)NC(N)=O)C(=O)NCCCc1ccccc1 (centres undefined)		
> 100	> 100	COc1ccc(CCCNC(=O)N(CCC(N)=O)CC(CCC(=O)O)N(CC(CCCCN)N(CC(CCC(=O)O)NC(N)=O)C(=O)NCCCC(C)C)C(=O)NCCc2ccc(Br)cc2)cc1 (centres undefined)		
8.2	10	NCCCCC(CN(C(=O)NCCc1ccc(Br)cc1)C(CCC(=O)O)CN(CCC(N)=O)C(=O)NCCCc1ccc(Br)cc1)N(CC(CCC(=O)O)NC(=O)[C@@H]1CCCN1)C(=O)NCCCC1CCCCC1 (some centres undefined)		
13	13	CC(C)CCCCNC(=O)N(CC(CCC(=O)O)NC(N)=O)C(CCCCN)CN(C(=O)NCCc1ccc(Br)cc1)C(CCC(=O)O)CN(CCC(N)=O)C(=O)NCCCc1ccc(Br)cc1 (centres undefined)		
